{"source": "ChEMBL document CHEMBL1240350", "about": "“In vitro activity of CEM-101 against Streptococcus pneumoniae and Streptococcus pyogenes with defined macrolide resistance mechanisms” (Antimicrob Agents Chemother, 2010)", "key": {"Streptococcus pneumoniae [1]": {"tested_on": "Streptococcus pneumoniae", "test": "Antibacterial activity against Streptococcus pneumoniae harboring mef(A) gene after overnight incubation by agar dilution method", "assay_type": "functional", "how_it_was_run": "(§1)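 Clinical isolates collected 1998–2008, with macrolide-resistance genes confirmed by PCR. MICs by agar dilution on Mueller-Hinton agar with 5% sheep blood. Inoculum 10^4 CFU/spot, incubated overnight at 35°C in ambient air. S. pneumoniae ATCC 49619 was the quality-control strain in every run.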"}, "Streptococcus pneumoniae [2]": {"tested_on": "Streptococcus pneumoniae", "test": "Antibacterial activity against Streptococcus pneumoniae harboring erm(A) gene after overnight incubation by agar dilution method", "assay_type": "functional", "how_it_was_run": "as §1"}, "Streptococcus pneumoniae [3]": {"tested_on": "Streptococcus pneumoniae", "test": "Antibacterial activity against quinolone-susceptible Streptococcus pneumoniae after overnight incubation by agar dilution method", "assay_type": "functional", "how_it_was_run": "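Agar dilution on Mueller-Hinton agar supplemented with 5% sheep blood. Inoculum 10^4 CFU/spot, incubated overnight at 35°C in ambient air. Test strains were clinical pneumococcal isolates. S. pneumoniae ATCC 49619 was included as the quality control strain in each run. MIC range, MIC50 and MIC90 were reported for each susceptibility category.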"}, "Streptococcus pneumoniae [4]": {"tested_on": "Streptococcus pneumoniae", "test": "Antibacterial activity against macrolide-resistant Streptococcus pneumoniae harboring mef(A) gene after overnight incubation by agar dilution method", "assay_type": "functional", "how_it_was_run": "(§2)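 Agar dilution MICs on Mueller-Hinton agar with 5% sheep blood. Inoculum 10^4 CFU/spot, incubated overnight at 35°C in ambient air. Clinical S. pneumoniae or group A streptococcal isolates; resistance genotypes (erm(B), erm(A), mef(A)/mef(E)) were assigned by PCR. S. pneumoniae ATCC 49619 served as QC strain in each run. Range, MIC50 and MIC90 reported per phenotype group.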"}, "Streptococcus pyogenes [5]": {"tested_on": "Streptococcus pyogenes", "test": "Antibacterial activity against macrolide-susceptible Streptococcus pyogenes after overnight incubation by agar dilution method", "assay_type": "functional", "how_it_was_run": "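Agar dilution on Mueller-Hinton agar supplemented with 5% sheep blood, inoculum 10^4 CFU/spot, read after overnight incubation at 35°C in ambient air. Clinical isolates with defined genotypes; S. pneumoniae ATCC 49619 quality control strain included in each run. MIC50/MIC90 are MICs inhibiting 50% and 90% of isolates.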"}, "Streptococcus pyogenes [6]": {"tested_on": "Streptococcus pyogenes", "test": "Antibacterial activity against Streptococcus pyogenes harboring mef(A) gene after overnight incubation by agar dilution method", "assay_type": "functional", "how_it_was_run": "as §1"}, "Streptococcus pyogenes [7]": {"tested_on": "Streptococcus pyogenes", "test": "Antibacterial activity against Streptococcus pyogenes harboring erm(A) gene after overnight incubation by agar dilution method", "assay_type": "functional", "how_it_was_run": "as §1"}, "Streptococcus pyogenes [8]": {"tested_on": "Streptococcus pyogenes", "test": "Antibacterial activity against macrolide-resistant Streptococcus pyogenes harboring mef(A) gene after overnight incubation by agar dilution method", "assay_type": "functional", "how_it_was_run": "as §2"}, "Streptococcus pneumoniae [9]": {"tested_on": "Streptococcus pneumoniae", "test": "Antibacterial activity against macrolide-susceptible Streptococcus pneumoniae 1077 after 15 passages and 10 compound-free subculturing by retest method", "assay_type": "functional"}, "Streptococcus pneumoniae [10]": {"tested_on": "Streptococcus pneumoniae", "test": "Antibacterial activity against macrolide-susceptible Streptococcus pneumoniae 1077 after 49 passages and 10 compound-free subculturing by retest method", "assay_type": "functional"}, "Streptococcus pneumoniae [11]": {"tested_on": "Streptococcus pneumoniae", "test": "Antibacterial activity against macrolide-resistant Streptococcus pneumoniae 3665 harboring mef(A) gene after 26 passages and 10 compound-free subculturing by retest method", "assay_type": "functional"}, "Streptococcus pneumoniae [12]": {"tested_on": "Streptococcus pneumoniae", "test": "Antibacterial activity against macrolide-resistant Streptococcus pneumoniae 1076 harboring erm(B) and mef(A) gene after 18 passages and 10 compound-free subculturing by retest method", "assay_type": "functional", "how_it_was_run": "(§3)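 Multistep selection by daily serial passage in subinhibitory drug concentrations. Medium was cation-adjusted Mueller-Hinton broth plus 5% lysed horse blood. Each day the next inoculum came from the tube 1–2 dilutions below the MIC whose turbidity matched the growth control, for up to 50 days. Clone MICs by CLSI macrodilution; identity to the parent confirmed by SmaI PFGE.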"}, "Streptococcus pneumoniae [13]": {"tested_on": "Streptococcus pneumoniae", "test": "Antibacterial activity against macrolide-resistant Streptococcus pneumoniae 1635 harboring erm(A) gene after 32 passages and 10 compound-free subculturing by retest method", "assay_type": "functional", "how_it_was_run": "as §3"}, "Streptococcus pneumoniae [14]": {"tested_on": "Streptococcus pneumoniae", "test": "Antibacterial activity against macrolide-resistant Streptococcus pneumoniae 1635 harboring erm(A) gene after 49 passages and 10 compound-free subculturing by retest method", "assay_type": "functional", "how_it_was_run": "as §3"}, "Streptococcus pneumoniae [15]": {"tested_on": "Streptococcus pneumoniae", "test": "Antibacterial activity against macrolide-resistant Streptococcus pneumoniae 2686 harboring mutation in L4 ribosomal protein after 14 passages and 10 compound-free subculturing by retest method", "assay_type": "functional"}, "Streptococcus pneumoniae [16]": {"tested_on": "Streptococcus pneumoniae", "test": "Antibacterial activity against macrolide-resistant Streptococcus pneumoniae 2686 harboring mutation in L4 ribosomal protein after 25 passages and 10 compound-free subculturing by retest method", "assay_type": "functional"}, "Streptococcus pneumoniae [17]": {"tested_on": "Streptococcus pneumoniae", "test": "Antibacterial activity against macrolide-susceptible Streptococcus pneumoniae 7127 harboring S20N mutation in L4 ribosomal protein and A105V mutation in L22 ribosomal protein after 16 passages and 10 compound-free subculturing by retest method", "assay_type": "functional"}, "Streptococcus pneumoniae [18]": {"tested_on": "Streptococcus pneumoniae", "test": "Antibacterial activity against macrolide-susceptible Streptococcus pneumoniae 7127 harboring S20N mutation in L4 ribosomal protein and A105V mutation in L22 ribosomal protein after 38 passages and 10 compound-free subculturing by retest method", "assay_type": "functional"}, "Streptococcus pneumoniae [19]": {"tested_on": "Streptococcus pneumoniae", "test": "Antibacterial activity against macrolide-susceptible Streptococcus pneumoniae 7127 harboring S20N mutation in L4 ribosomal protein and A105V mutation in L22 ribosomal protein after 43 passages and 10 compound-free subculturing by retest method", "assay_type": "functional"}, "Streptococcus pneumoniae [20]": {"tested_on": "Streptococcus pneumoniae", "test": "Antibacterial activity against macrolide-resistant Streptococcus pneumoniae 3009 harboring mutation in 23S rRNA after 25 passages and 10 compound-free subculturing by retest method", "assay_type": "functional"}, "Streptococcus pneumoniae [21]": {"tested_on": "Streptococcus pneumoniae", "test": "Antibacterial activity against macrolide-resistant Streptococcus pneumoniae 3665 harboring mef(A) gene after overnight incubation by agar dilution method", "assay_type": "functional"}, "Streptococcus pneumoniae [22]": {"tested_on": "Streptococcus pneumoniae", "test": "Antibacterial activity against macrolide-susceptible Streptococcus pneumoniae 7127 harboring S20N mutation in L4 ribosomal protein and A105V mutation in L22 ribosomal protein after overnight incubation by agar dilution method", "assay_type": "functional"}, "Streptococcus pyogenes [23]": {"tested_on": "Streptococcus pyogenes", "test": "Antibacterial activity against macrolide-susceptible Streptococcus pyogenes 2132 after overnight incubation by agar dilution method"}, "Streptococcus pyogenes [24]": {"tested_on": "Streptococcus pyogenes", "test": "Antibacterial activity against macrolide-resistant Streptococcus pyogenes 2094 harboring erm(A) gene after overnight incubation by agar dilution method"}, "Streptococcus pyogenes [25]": {"tested_on": "Streptococcus pyogenes", "test": "Antibacterial activity against macrolide-resistant Streptococcus pyogenes 2094 harboring erm(A) gene after 6 passages and 10 compound-free subculturing by retest method"}, "Streptococcus pyogenes [26]": {"tested_on": "Streptococcus pyogenes", "test": "Antibacterial activity against macrolide-resistant Streptococcus pyogenes 237 harboring mutation in L4 ribosomal protein after overnight incubation by agar dilution method"}, "Streptococcus pyogenes [27]": {"tested_on": "Streptococcus pyogenes", "test": "Antibacterial activity against macrolide-resistant Streptococcus pyogenes 237 harboring mutation in L4 ribosomal protein after 20 passages and 10 compound-free subculturing by retest method"}}, "data": [{"smiles": "CC[C@H]1OC(=O)[C@H](C)[C@@H](O[C@H]2C[C@@](C)(OC)[C@@H](O)[C@H](C)O2)[C@H](C)[C@@H](O[C@@H]2O[C@H](C)C[C@H](N(C)C)[C@H]2O)[C@](C)(O)C[C@@H](C)CN(C)[C@H](C)[C@@H](O)[C@]1(C)O", "note": "[AZITHROMYCIN]", "values": [{"measurement": "MIC50", "setting": "Streptococcus pneumoniae [1]", "value": 4, "unit": "µg/mL"}, {"measurement": "MIC90", "setting": "Streptococcus pneumoniae [1]", "value": 8, "unit": "µg/mL"}, {"measurement": "MIC", "setting": "Streptococcus pneumoniae [2]", "value": 2, "unit": "µg/mL"}, {"measurement": "MIC50", "setting": "Streptococcus pneumoniae [3]", "value": "> 64", "unit": "µg/mL"}, {"measurement": "MIC90", "setting": "Streptococcus pneumoniae [3]", "value": "> 64", "unit": "µg/mL"}, {"measurement": "MIC50", "setting": "Streptococcus pneumoniae [4]", "value": 4, "unit": "µg/mL"}, {"measurement": "MIC90", "setting": "Streptococcus pneumoniae [4]", "value": 8, "unit": "µg/mL"}, {"measurement": "MIC50", "setting": "Streptococcus pyogenes [5]", "value": 0.125, "unit": "µg/mL"}, {"measurement": "MIC90", "setting": "Streptococcus pyogenes [5]", "value": 0.25, "unit": "µg/mL"}, {"measurement": "MIC50", "setting": "Streptococcus pyogenes [6]", "value": 8, "unit": "µg/mL"}, {"measurement": "MIC90", "setting": "Streptococcus pyogenes [6]", "value": 8, "unit": "µg/mL"}, {"measurement": "MIC50", "setting": "Streptococcus pyogenes [7]", "value": 16, "unit": "µg/mL"}, {"measurement": "MIC90", "setting": "Streptococcus pyogenes [7]", "value": "> 64", "unit": "µg/mL"}, {"measurement": "MIC50", "setting": "Streptococcus pyogenes [8]", "value": 8, "unit": "µg/mL"}, {"measurement": "MIC90", "setting": "Streptococcus pyogenes [8]", "value": 8, "unit": "µg/mL"}, {"measurement": "MIC", "setting": "Streptococcus pneumoniae [9]", "value": "> 64", "unit": "µg/mL"}, {"measurement": "MIC", "setting": "Streptococcus pneumoniae [10]", "value": "> 64", "unit": "µg/mL"}, {"measurement": "MIC", "setting": "Streptococcus pneumoniae [11]", "value": 8, "unit": "µg/mL"}, {"measurement": "MIC", "setting": "Streptococcus pneumoniae [12]", "value": "> 64", "unit": "µg/mL"}, {"measurement": "MIC", "setting": "Streptococcus pneumoniae [13]", "value": 4, "unit": "µg/mL"}, {"measurement": "MIC", "setting": "Streptococcus pneumoniae [14]", "value": "> 64", "unit": "µg/mL"}, {"measurement": "MIC", "setting": "Streptococcus pneumoniae [15]", "value": "> 64", "unit": "µg/mL"}, {"measurement": "MIC", "setting": "Streptococcus pneumoniae [16]", "value": "> 64", "unit": "µg/mL"}, {"measurement": "MIC", "setting": "Streptococcus pneumoniae [17]", "value": 0.06, "unit": "µg/mL"}, {"measurement": "MIC", "setting": "Streptococcus pneumoniae [18]", "value": 0.06, "unit": "µg/mL"}, {"measurement": "MIC", "setting": "Streptococcus pneumoniae [19]", "value": 0.03, "unit": "µg/mL"}, {"measurement": "MIC", "setting": "Streptococcus pneumoniae [20]", "value": "> 64", "unit": "µg/mL"}, {"measurement": "MIC", "setting": "Streptococcus pneumoniae [21]", "value": 8, "unit": "µg/mL"}, {"measurement": "MIC", "setting": "Streptococcus pneumoniae [22]", "value": 0.06, "unit": "µg/mL"}, {"measurement": "MIC", "setting": "Streptococcus pyogenes [23]", "value": 0.06, "unit": "µg/mL"}, {"measurement": "MIC", "setting": "Streptococcus pyogenes [24]", "value": 4, "unit": "µg/mL"}, {"measurement": "MIC", "setting": "Streptococcus pyogenes [25]", "value": "> 64", "unit": "µg/mL"}, {"measurement": "MIC", "setting": "Streptococcus pyogenes [26]", "value": 4, "unit": "µg/mL"}, {"measurement": "MIC", "setting": "Streptococcus pyogenes [27]", "value": 4, "unit": "µg/mL"}]}]}
